Measurements: ChEMBL document CHEMBL1154881, “Synthesis and antimicrobial activities of novel 1,5-diaryl pyrazoles” (2010)
Values after ≈ are worked out from the molar mass of the structure shown.

How the values were obtained:
Escherichia coli [1] = assay: Antibacterial activity against Escherichia coli ATTC 25922 after 24 hrs by broth dilution method; assay type: functional; conditions: ATTC 25922, 24 h
Staphylococcus aureus [2] = assay: Antibacterial activity against Staphylococcus aureus ATTC 25923 after 24 hrs by broth dilution method; assay type: functional; conditions: ATTC 25923, 24 h
Escherichia coli [3] = assay: Antibacterial activity against Escherichia coli ATTC 25922 after 24 hrs by disk diffusion method; assay type: functional
Method in brief: (§1)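 Disc diffusion, each concentration tested in triplicate on nutrient agar seeded separately with fresh bacteria. Incubation 37 °C, 24 h. Solvent and growth controls included. Zones of inhibition recorded. The K. pneumoniae strain was recultured.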

Staphylococcus aureus [4] = assay: Antibacterial activity against Staphylococcus aureus ATTC 25923 after 24 hrs by disk diffusion method; assay type: functional; method in brief: as §1
Aspergillus fumigatus = assay: Antifungal activity against Aspergillus fumigatus NCIM 902 after 3 to 4 days by serial plate dilution method; assay type: functional
Method in brief: (§2)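 Sabouraud's agar (peptone 1 g, D-glucose 4 g, agar 2 g per 100 ml water, pH 5.7) plates were lawned with spore suspension (a loopful in 3 ml normal saline) and dried 1 h at 37 °C. Wells were punched and filled with compound in DMSO at 10–50 mg/ml, with a DMSO control. Plates in triplicate, 37 °C for 3–4 days.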

Talaromyces marneffei [5] = assay: Antifungal activity against Penicillium marneffei at 10 to 50 ug/ml after 3 to 4 days; assay type: functional
Talaromyces marneffei [6] = assay: Antifungal activity against Penicillium marneffei after 3 to 4 days by serial plate dilution method; assay type: functional; method in brief: as §2
Pseudomonas aeruginosa [7] = assay: Antibacterial activity against Pseudomonas aeruginosa ATTC 27853 after 24 hrs by disk diffusion method; assay type: functional; method in brief: as §1
Klebsiella pneumoniae [8] = assay: Antibacterial activity against Klebsiella pneumoniae after 24 hrs by […]
[9] = tested on: Trichophyton mentagrophytes; assay: Antifungal activity against Trichophyton mentagrophytes at 10 to 50 ug/ml after 3 to 4 days; assay type: functional
Aspergillus flavus = assay: Antifungal activity against Aspergillus flavus NCIM 524 after 3 to 4 days by serial plate dilution method; assay type: functional; method in brief: as §2
[10] = tested on: Trichophyton mentagrophytes; assay: Antifungal activity against Trichophyton mentagrophytes after 3 to 4 days by serial plate dilution method; assay type: functional; method in brief: as §2
Klebsiella pneumoniae [11] = assay: Antibacterial activity against Klebsiella pneumoniae after 24 hrs by disk diffusion method; assay type: functional; method in brief: as §1
Pseudomonas aeruginosa [12] = assay: Antibacterial activity against Pseudomonas aeruginosa ATTC 27853 after 24 hrs by broth dilution method; assay type: functional; conditions: ATTC 27853, 24 h

Row | Compound | MIC (Escherichia coli [1]) | MIC (Staphylococcus aureus [2]) | inhibition zone (IZ) (Escherichia coli [3]) | inhibition zone (IZ) (Staphylococcus aureus [4]) | inhibition zone (IZ) (Aspergillus fumigatus) | MIC (Talaromyces marneffei [5]) | inhibition zone (IZ) (Talaromyces marneffei [6]) | inhibition zone (IZ) (Pseudomonas aeruginosa [7]) | MIC (Klebsiella pneumoniae [8]) | MIC [9] | inhibition zone (IZ) (Aspergillus flavus) | inhibition zone (IZ) [10] | inhibition zone (IZ) (Klebsiella pneumoniae [11]) | MIC (Pseudomonas aeruginosa [12])
1 | CCNC(=O)N1CCN(C(=O)c2cc(-c3ccc(Cl)cc3)n(-c3ccc(F)cc3)n2)CC1 | 12.5 µg/mL (≈ 27.4 µM) | 12.5 µg/mL (≈ 27.4 µM) | 19 mm | 18 mm | 18 mm | 12.5 µg/mL (≈ 27.4 µM) | 19 mm | <10 mm | 50 µg/mL (≈ 110 µM) | 12.5 µg/mL (≈ 27.4 µM) | 17 mm | 24 mm | 17 mm | –
2 | N#Cc1ccc(NC(=O)N2CCN(C(=O)c3cc(-c4ccc(Cl)cc4)n(-c4ccc(F)cc4)n3)CC2)cc1 | 12.5 µg/mL (≈ 23.6 µM) | 12.5 µg/mL (≈ 23.6 µM) | 19 mm | 21 mm | 24 mm | 12.5 µg/mL (≈ 23.6 µM) | 23 mm | <10 mm | – | 12.5 µg/mL (≈ 23.6 µM) | <10 mm | 21 mm | 19 mm | –
3 | O=C(c1cc(-c2ccc(Cl)cc2)n(-c2ccc(F)cc2)n1)N1CCC(O)CC1 | 12.5 µg/mL (≈ 31.3 µM) | 12.5 µg/mL (≈ 31.3 µM) | 24 mm | 23 mm | 27 mm | 12.5 µg/mL (≈ 31.3 µM) | 24 mm | 29 mm | 12.5 µg/mL (≈ 31.3 µM) | 12.5 µg/mL (≈ 31.3 µM) | 29 mm | 26 mm | 21 mm | –
4 | Cc1nc(-c2cc(-c3ccc(Cl)cc3)n(-c3ccc(F)cc3)n2)sc1C(=O)NNC(=S)NC(=O)c1ccccc1 | – | – | <10 mm | <10 mm | <10 mm | – | <10 mm | <10 mm | – | – | <10 mm | <10 mm | <10 mm | –
5 | Cc1nc(-c2cc(-c3ccc(Cl)cc3)n(-c3ccc(F)cc3)n2)sc1C(=O)NN | 12.5 µg/mL (≈ 29.2 µM) | 12.5 µg/mL (≈ 29.2 µM) | 18 mm | 20 mm | 19 mm | 12.5 µg/mL (≈ 29.2 µM) | 20 mm | 19 mm | 50 µg/mL (≈ 117 µM) | 12.5 µg/mL (≈ 29.2 µM) | <10 mm | 19 mm | 19 mm | –
6 | Cc1nc(NC(=O)c2cc(-c3ccc(Cl)cc3)n(-c3ccc(F)cc3)n2)sc1C(=O)O | – | – | <10 mm | <10 mm | <10 mm | – | <10 mm | <10 mm | – | – | <10 mm | <10 mm | <10 mm | –
7 | Cc1nc(-c2cc(-c3ccc(Cl)cc3)n(-c3ccc(F)cc3)n2)sc1C(=O)NNC(=O)NC(=O)c1ccc(C(F)(F)F)cc1 | 12.5 µg/mL (≈ 19.4 µM) | 12.5 µg/mL (≈ 19.4 µM) | 20 mm | 19 mm | 25 mm | 12.5 µg/mL (≈ 19.4 µM) | 22 mm | <10 mm | 50 µg/mL (≈ 77.8 µM) | 12.5 µg/mL (≈ 19.4 µM) | <10 mm | 17 mm | 19 mm | –
8 | O=C1CCN(C(=O)c2cc(-c3ccc(Cl)cc3)n(-c3ccc(F)cc3)n2)CC1 | 12.5 µg/mL (≈ 31.4 µM) | 12.5 µg/mL (≈ 31.4 µM) | 27 mm | 24 mm | 26 mm | 12.5 µg/mL (≈ 31.4 µM) | 29 mm | 18 mm | 12.5 µg/mL (≈ 31.4 µM) | 50 µg/mL (≈ 126 µM) | 18 mm | 24 mm | 25 mm | 12.5 µg/mL (≈ 31.4 µM)
9 | CCOC(=O)c1sc(NC(=O)c2cc(-c3ccc(Cl)cc3)n(-c3ccc(F)cc3)n2)nc1C | – | – | <10 mm | <10 mm | <10 mm | – | <10 mm | <10 mm | – | – | <10 mm | <10 mm | <10 mm | –
10 | Cc1cc(C2CCCCC2)n(O)c(=O)c1.NCCO [CICLOPIROX OLAMINE] | – | – | – | – | 26 mm | 6.25 µg/mL | 23 mm | – | – | 3.12 µg/mL | 27 mm | 27 mm | – | –
11 | C=CCNC(=O)NNC(=O)c1sc(-c2cc(-c3ccc(Cl)cc3)n(-c3ccc(F)cc3)n2)nc1C | 12.5 µg/mL (≈ 24.5 µM) | 12.5 µg/mL (≈ 24.5 µM) | 22 mm | 21 mm | 23 mm | 12.5 µg/mL (≈ 24.5 µM) | 21 mm | <10 mm | – | 12.5 µg/mL (≈ 24.5 µM) | 21 mm | 19 mm | 21 mm | –
12 | N#Cc1ccc(-c2csc(-c3cc(-c4ccc(Cl)cc4)n(-c4ccc(F)cc4)n3)n2)cc1 | 12.5 µg/mL (≈ 27.4 µM) | 12.5 µg/mL (≈ 27.4 µM) | 20 mm | 19 mm | <10 mm | 12.5 µg/mL (≈ 27.4 µM) | 22 mm | 19 mm | – | 12.5 µg/mL (≈ 27.4 µM) | <10 mm | 22 mm | 17 mm | 50 µg/mL (≈ 109 µM)
13 | O=C(O)c1cn(C2CC2)c2cc(N3CCNCC3)c(F)cc2c1=O [CIPROFLOXACIN] | 6.25 µg/mL (≈ 18.9 µM) | 6.25 µg/mL (≈ 18.9 µM) | 32 mm | 23 mm | – | – | – | 28 mm | 6.25 µg/mL (≈ 18.9 µM) | – | – | – | 24 mm | 6.25 µg/mL (≈ 18.9 µM)
14 | Fc1ccc(-n2nc(-c3nc(-c4ccc(Cl)cc4)cs3)cc2-c2ccc(Cl)cc2)cc1 | 12.5 µg/mL (≈ 26.8 µM) | – | 21 mm | <10 mm | <10 mm | – | <10 mm | 16 mm | – | – | <10 mm | 19 mm | 17 mm | –
15 | C=CCNC(=O)N1CCN(C(=O)c2cc(-c3ccc(Cl)cc3)n(-c3ccc(F)cc3)n2)CC1 | 12.5 µg/mL (≈ 26.7 µM) | 12.5 µg/mL (≈ 26.7 µM) | 19 mm | 20 mm | 16 mm | 12.5 µg/mL (≈ 26.7 µM) | 24 mm | 19 mm | 50 µg/mL (≈ 107 µM) | 12.5 µg/mL (≈ 26.7 µM) | 19 mm | 22 mm | 19 mm | –
16 | O=C(c1cc(-c2ccc(Cl)cc2)n(-c2ccc(F)cc2)n1)N1CCNCC1 | – | – | <10 mm | <10 mm | 23 mm | – | <10 mm | 19 mm | 12.5 µg/mL (≈ 32.5 µM) | 50 µg/mL (≈ 130 µM) | 25 mm | 19 mm | 19 mm | 50 µg/mL (≈ 130 µM)
17 | Cc1nc(-c2cc(-c3ccc(Cl)cc3)n(-c3ccc(F)cc3)n2)sc1-c1n[nH]c(=O)o1 | – | – | <10 mm | <10 mm | <10 mm | – | <10 mm | <10 mm | – | – | <10 mm | <10 mm | <10 mm | –
18 | O=C(c1cc(-c2ccc(Cl)cc2)n(-c2ccc(F)cc2)n1)N1CCN(C(=O)C2CC2)CC1 | 12.5 µg/mL (≈ 27.6 µM) | 12.5 µg/mL (≈ 27.6 µM) | 20 mm | 20 mm | 22 mm | 12.5 µg/mL (≈ 27.6 µM) | 21 mm | 17 mm | 12.5 µg/mL (≈ 27.6 µM) | 12.5 µg/mL (≈ 27.6 µM) | 24 mm | 20 mm | 19 mm | –
19 | CCCCCC(=O)N1CCN(C(=O)c2cc(-c3ccc(Cl)cc3)n(-c3ccc(F)cc3)n2)CC1 | 12.5 µg/mL (≈ 25.9 µM) | 12.5 µg/mL (≈ 25.9 µM) | 18 mm | 18 mm | 28 mm | 12.5 µg/mL (≈ 25.9 µM) | 19 mm | <10 mm | – | 12.5 µg/mL (≈ 25.9 µM) | <10 mm | 20 mm | 21 mm | –
20 | O=C(Nc1ccc(Cl)nc1)c1cc(-c2ccc(Cl)cc2)n(-c2ccc(F)cc2)n1 | – | – | <10 mm | <10 mm | <10 mm | – | <10 mm | <10 mm | – | – | <10 mm | <10 mm | <10 mm | –
